From ChEMBL document CHEMBL4251567 (Eur J Med Chem, 2018)

How the values were obtained:
[1] = molecular target: T1, Protein deacetylase HDAC6 (Homo sapiens) (UniProt Q9UBN7); experiment: Inhibition of HDAC6 in human HeLa-S3 cell lysates assessed as remaining activity at 5 uM preincubated for 15 mins followed by HDAC-Glo substrate addition measured after 30 to 40 mins by […] relative to control
T1 sequence (whole entry): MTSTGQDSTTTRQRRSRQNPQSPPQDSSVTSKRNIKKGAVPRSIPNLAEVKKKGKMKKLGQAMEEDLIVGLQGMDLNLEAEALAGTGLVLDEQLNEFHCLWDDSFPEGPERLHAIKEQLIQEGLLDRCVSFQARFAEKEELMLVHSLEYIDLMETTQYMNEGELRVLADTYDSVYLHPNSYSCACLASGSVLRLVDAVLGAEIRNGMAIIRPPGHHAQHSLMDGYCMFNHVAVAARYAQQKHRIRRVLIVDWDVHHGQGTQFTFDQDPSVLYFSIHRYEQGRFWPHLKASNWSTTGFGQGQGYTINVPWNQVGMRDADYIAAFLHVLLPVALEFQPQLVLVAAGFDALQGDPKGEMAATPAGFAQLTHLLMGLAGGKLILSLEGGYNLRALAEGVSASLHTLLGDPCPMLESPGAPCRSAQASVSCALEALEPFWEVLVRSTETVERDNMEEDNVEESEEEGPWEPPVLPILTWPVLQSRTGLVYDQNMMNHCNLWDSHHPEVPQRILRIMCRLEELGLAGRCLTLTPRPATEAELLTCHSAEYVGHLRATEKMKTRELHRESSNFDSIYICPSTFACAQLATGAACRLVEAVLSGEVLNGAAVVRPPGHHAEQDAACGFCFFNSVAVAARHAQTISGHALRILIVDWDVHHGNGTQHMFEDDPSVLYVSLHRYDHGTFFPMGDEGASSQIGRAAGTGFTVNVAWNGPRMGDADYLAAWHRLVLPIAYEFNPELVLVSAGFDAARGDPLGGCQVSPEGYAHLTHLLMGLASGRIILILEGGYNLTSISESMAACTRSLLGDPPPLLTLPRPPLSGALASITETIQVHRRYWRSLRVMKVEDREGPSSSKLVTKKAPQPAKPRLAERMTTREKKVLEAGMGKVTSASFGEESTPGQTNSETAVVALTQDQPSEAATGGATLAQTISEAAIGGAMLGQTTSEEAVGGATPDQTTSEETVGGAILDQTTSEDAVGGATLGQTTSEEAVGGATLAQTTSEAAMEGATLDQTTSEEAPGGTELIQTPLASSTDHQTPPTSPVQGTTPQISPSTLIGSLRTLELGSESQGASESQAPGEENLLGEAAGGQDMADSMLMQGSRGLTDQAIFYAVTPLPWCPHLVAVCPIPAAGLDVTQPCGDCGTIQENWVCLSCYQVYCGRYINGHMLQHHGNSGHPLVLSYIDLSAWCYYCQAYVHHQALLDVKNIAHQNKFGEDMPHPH
How it was run: (§1)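 HDAC6 captured on an anti-HDAC6 antibody-coated plate (2 μg/mL, pH 9.4 carbonate buffer, milk-blocked). HeLa-S3 lysate loaded at 1 mg/mL, 1 h at 4 °C, then washed. 15 min RT preincubation with inhibitor in DMSO; HDAC-Glo reagent added, luminescence read at 30-40 min. Concentrations are final. Background = no-antibody well; values are % activity versus DMSO control.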

[2] = molecular target: Histone deacetylase 2 (Homo sapiens) (UniProt Q92769); experiment: Inhibition of HDAC2 in human HeLa-S3 cell lysates assessed as remaining activity at 1.25 uM preincubated for 15 mins followed by HDAC-Glo substrate addition measured after 30 to 40 mins by […] relative to control
Histone deacetylase 2 (Homo sapiens), sequence (Q92769 whole entry, canonical isoform): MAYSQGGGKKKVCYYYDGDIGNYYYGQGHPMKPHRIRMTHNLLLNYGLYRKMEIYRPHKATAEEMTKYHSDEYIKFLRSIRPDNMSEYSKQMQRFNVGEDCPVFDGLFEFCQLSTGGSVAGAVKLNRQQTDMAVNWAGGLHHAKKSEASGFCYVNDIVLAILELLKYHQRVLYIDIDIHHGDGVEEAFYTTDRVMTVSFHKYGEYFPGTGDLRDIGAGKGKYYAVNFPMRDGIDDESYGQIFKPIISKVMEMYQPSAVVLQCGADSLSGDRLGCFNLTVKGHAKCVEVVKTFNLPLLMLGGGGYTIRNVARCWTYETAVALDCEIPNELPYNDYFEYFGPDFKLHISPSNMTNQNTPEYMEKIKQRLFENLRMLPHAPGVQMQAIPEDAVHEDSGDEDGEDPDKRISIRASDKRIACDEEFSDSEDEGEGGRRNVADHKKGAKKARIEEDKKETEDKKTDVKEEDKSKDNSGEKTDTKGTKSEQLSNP
How it was run: (§2)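 Same antibody-capture format as the other class I isoforms. HeLa-S3 lysate added at 100 μg/mL for HDAC1 and HDAC2, 1 h at 4 °C, then washed. Inhibitor in DMSO preincubated 15 min at RT; HDAC-Glo reagent added and luminescence read after 30-40 min. Concentrations are final. Signal corrected against a well without antibody; activity expressed as % of DMSO control.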

[3] = molecular target: T1, Protein deacetylase HDAC6 (Homo sapiens); experiment: Inhibition of HDAC6 in human HeLa-S3 cell lysates assessed as remaining activity at 1.25 uM preincubated for 15 mins followed by HDAC-Glo substrate addition measured after 30 to 40 mins by […] relative to control; how it was run: as §1
[4] = molecular target: Histone deacetylase 1 (Homo sapiens) (UniProt Q13547); experiment: Inhibition of HDAC1 in human HeLa-S3 cell lysates assessed as remaining activity at […] preincubated for 15 mins followed by HDAC-Glo substrate addition measured after 30 to 40 mins by […] relative to control
Histone deacetylase 1 (Homo sapiens), sequence (Q13547 whole entry): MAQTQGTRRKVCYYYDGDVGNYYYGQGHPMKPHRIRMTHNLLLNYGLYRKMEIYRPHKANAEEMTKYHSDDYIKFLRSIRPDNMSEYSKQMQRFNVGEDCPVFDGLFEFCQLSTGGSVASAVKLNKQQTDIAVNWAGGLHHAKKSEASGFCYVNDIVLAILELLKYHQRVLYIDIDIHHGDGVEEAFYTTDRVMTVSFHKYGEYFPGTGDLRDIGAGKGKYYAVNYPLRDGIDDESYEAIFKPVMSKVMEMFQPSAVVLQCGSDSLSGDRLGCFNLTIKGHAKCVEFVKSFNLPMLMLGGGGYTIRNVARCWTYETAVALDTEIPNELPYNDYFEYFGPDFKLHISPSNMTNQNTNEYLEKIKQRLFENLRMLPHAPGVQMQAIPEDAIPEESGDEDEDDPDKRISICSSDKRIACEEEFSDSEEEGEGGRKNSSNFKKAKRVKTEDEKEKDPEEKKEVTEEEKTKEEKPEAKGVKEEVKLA

[5] = molecular target: Histone deacetylase 1 (Homo sapiens) (UniProt Q13547); experiment: Inhibition of HDAC1 in human HeLa-S3 cell lysates assessed as remaining activity at 2 x 10^-6 M preincubated for 15 mins followed by HDAC-Glo substrate addition […] relative to control
[6] = molecular target: Histone deacetylase 2 (Homo sapiens) (UniProt Q92769); experiment: Inhibition of HDAC2 in human HeLa-S3 cell lysates assessed as remaining activity at 1 x 10^-6 M preincubated for 15 mins followed by HDAC-Glo substrate addition measured after 30 to 40 mins by […] relative to control; how it was run: as §2
[7] = molecular target: Histone deacetylase 3 (Homo sapiens) (UniProt O15379); experiment: Inhibition of HDAC3 in human HeLa-S3 cell lysates assessed as remaining activity at 1.6 x 10^-5 M preincubated for 15 mins followed by HDAC-Glo substrate addition measured after 30 to 40 mins by […] relative to control
Histone deacetylase 3 (Homo sapiens), sequence (O15379 whole entry): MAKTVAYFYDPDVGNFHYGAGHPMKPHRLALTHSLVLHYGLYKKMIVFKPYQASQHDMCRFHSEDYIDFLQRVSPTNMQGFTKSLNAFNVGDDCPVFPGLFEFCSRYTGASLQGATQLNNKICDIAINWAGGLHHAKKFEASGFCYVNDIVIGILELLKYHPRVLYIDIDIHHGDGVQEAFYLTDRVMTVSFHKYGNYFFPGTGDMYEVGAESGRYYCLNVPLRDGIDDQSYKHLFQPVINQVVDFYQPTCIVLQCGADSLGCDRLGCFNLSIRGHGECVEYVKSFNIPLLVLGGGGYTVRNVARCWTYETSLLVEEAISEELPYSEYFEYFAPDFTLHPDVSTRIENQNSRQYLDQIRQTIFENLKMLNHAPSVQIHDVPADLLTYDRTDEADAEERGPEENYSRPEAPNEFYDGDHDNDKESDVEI
How it was run: (§3)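 Antibody-capture (ELISA-type) assay: HDAC antibody coated in carbonate/bicarbonate buffer pH 9.4, wells blocked with 5% milk in TBST. HeLa-S3 lysate added at 1 mg/mL for HDAC3, 1 h at 4 °C, then washed. Inhibitor in DMSO preincubated 15 min at RT in HDAC-Glo buffer. HDAC-Glo reagent added, luminescence read after 30-40 min. Concentrations are final. Background = no-antibody well; activity given as % of DMSO control.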

[8] = molecular target: Histone deacetylase 3 (Homo sapiens) (UniProt O15379); experiment: Inhibition of HDAC3 in human HeLa-S3 cell lysates assessed as remaining activity at 1 x 10^-6 M preincubated for 15 mins followed by HDAC-Glo substrate addition measured after 30 to 40 mins by […] relative to control; how it was run: as §3

O=C(CCC(CCCC(=O)Nc1ccccc1)Cc1ccccc1)NO (racemic)
Activity [1]: 2.9%

CCCCCCC(CCCC(=O)Nc1ccccc1)CCC(=O)NO (stereo not drawn)
Activity [2]: 101%
Activity [3]: 21%

CCC(CCCC(=O)Nc1ccccc1)CCC(=O)NO (stereo not drawn)
Activity [4]: 91%
Activity [5]: 68%
Activity [6]: 86%
Activity [7]: 17%
Activity [8]: 83%
